Values after ≈ are worked out from the molar mass of the structure shown.
Experiments:
Format in all cases: functional
Clostridioides difficile [1] = test: Antibacterial activity against Clostridium difficile ATCC 700792 after 16 hrs by two-fold serial dilution method; conditions: ATCC 700792, 16 h
Summary of the method: (§1)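 CLSI agar dilution MIC. Compounds are dissolved in 50% water in DMSO as a stock, twofold serially diluted in sterile water, then diluted 10-fold into Mueller-Hinton agar. Organisms are grown in MH broth at 35 °C for 8 h and adjusted to 0.5 McFarland. They are applied to the drug-containing plates by multipoint inoculator and incubated at 35 °C for 16 h. Vancomycin and demethylvancomycin serve as controls.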

Enterococcus faecalis = test: Antibacterial activity against Enterococcus faecalis ATCC 700802 after 16 hrs by two-fold serial dilution method; conditions: ATCC 700802, 16 h; summary of the method: as §1
[2] = Antibacterial activity against Clostridium difficile ATCC 43255 after 16 hrs by two-fold serial dilution method; conditions: Clostridioides difficile, ATCC 43255, 16 h; summary of the method: as §1
Clostridioides difficile [3] = test: Antibacterial activity against Clostridium difficile ATCC 700057 after 16 hrs by two-fold serial dilution method; conditions: ATCC 700057, 16 h; summary of the method: as §1
Clostridioides difficile [4] = test: Antibacterial activity against Clostridium difficile IQCC 23903 after 16 hrs by two-fold serial dilution method; conditions: IQCC 23903, 16 h; summary of the method: as §1
Clostridioides difficile [5] = test: Ratio of MIC for demethylvancomycin to compound MIC for Clostridium difficile ATCC 43255 after 16 hrs by two-fold serial dilution method
Clostridioides difficile [6] = test: Ratio of MIC for demethylvancomycin to compound MIC for Clostridium difficile ATCC 700057 after 16 hrs by two-fold serial dilution method
Clostridioides difficile [7] = test: Ratio of MIC for demethylvancomycin to compound MIC for Clostridium difficile ATCC 700792 after 16 hrs by two-fold serial dilution method
Clostridioides difficile [8] = test: Ratio of MIC for vancomycin to compound MIC for Clostridium difficile ATCC 43255 after 16 hrs by two-fold serial dilution method
Clostridioides difficile [9] = test: Ratio of MIC for vancomycin to compound MIC for Clostridium difficile IQCC 23903 after 16 hrs by two-fold serial dilution method
Clostridioides difficile [10] = test: Ratio of MIC for vancomycin to compound MIC for Clostridium difficile ATCC 700792 after 16 hrs by two-fold serial dilution method
Clostridioides difficile [11] = test: Ratio of MIC for vancomycin to compound MIC for Clostridium difficile ATCC 700057 after 16 hrs by two-fold serial dilution method
Clostridioides difficile [12] = test: Ratio of MIC for demethylvancomycin to compound MIC for Clostridium difficile IQCC 23903 after 16 hrs by two-fold serial dilution method

SMILES | MIC (Clostridioides difficile [1]) [µg/mL] | MIC (Enterococcus faecalis) [µg/mL] | MIC [2] [µg/mL] | MIC (Clostridioides difficile [3]) [µg/mL] | MIC (Clostridioides difficile [4]) [µg/mL] | Ratio (Clostridioides difficile [5]) | Ratio (Clostridioides difficile [6]) | Ratio (Clostridioides difficile [7]) | Ratio (Clostridioides difficile [8]) | Ratio (Clostridioides difficile [9]) | Ratio (Clostridioides difficile [10]) | Ratio (Clostridioides difficile [11]) | Ratio (Clostridioides difficile [12])
CC(C)=CCC/C(C)=C/CN[C@@]1(C)C[C@H](O[C@H]2[C@H](Oc3c4cc5cc3Oc3ccc(cc3Cl)[C@@H](O)[C@@H](NC(=O)[C@H](N)CC(C)C)C(=O)N[C@@H](CC(N)=O)C(=O)N[C@H]5C(=O)N[C@H]3C(=O)N[C@H](C(=O)N[C@H](C(=O)O)c5cc(O)cc(O)c5-c5cc3ccc5O)[C@H](O)c3ccc(c(Cl)c3)O4)O[C@H](CO)[C@@H](O)[C@@H]2O)O[C@@H](C)[C@H]1O | 0.5 (≈ 0.318 µM) | 16 (≈ 10.2 µM) | 0.5 (≈ 0.318 µM) | 0.5 (≈ 0.318 µM) | 0.5 (≈ 0.318 µM) | – | – | – | – | – | – | – | –
CCC(CC)CN[C@@]1(C)C[C@H](O[C@H]2[C@H](Oc3c4cc5cc3Oc3ccc(cc3Cl)[C@@H](O)[C@@H](NC(=O)[C@H](N)CC(C)C)C(=O)N[C@@H](CC(N)=O)C(=O)N[C@H]5C(=O)N[C@H]3C(=O)N[C@H](C(=O)N[C@H](C(=O)O)c5cc(O)cc(O)c5-c5cc3ccc5O)[C@H](O)c3ccc(c(Cl)c3)O4)O[C@H](CO)[C@@H](O)[C@@H]2O)O[C@@H](C)[C@H]1O | 2 (≈ 1.32 µM) | 32 (≈ 21.1 µM) | 2 (≈ 1.32 µM) | 2 (≈ 1.32 µM) | 2 (≈ 1.32 µM) | – | – | – | – | – | – | – | –
CC(C)C[C@@H](N)C(=O)N[C@H]1C(=O)N[C@@H](CC(N)=O)C(=O)N[C@H]2C(=O)N[C@H]3C(=O)N[C@H](C(=O)N[C@H](C(=O)O)c4cc(O)cc(O)c4-c4cc3ccc4O)[C@H](O)c3ccc(c(Cl)c3)Oc3cc2cc(c3O[C@@H]2O[C@H](CO)[C@@H](O)[C@H](O)[C@H]2O[C@H]2C[C@](C)(NCc3ccc(Br)cc3)[C@H](O)[C@H](C)O2)Oc2ccc(cc2Cl)[C@H]1O | 0.25 (≈ 0.156 µM) | 8 (≈ 4.99 µM) | 0.25 (≈ 0.156 µM) | 0.25 (≈ 0.156 µM) | 0.25 (≈ 0.156 µM) | 2 | 2 | 2 | 2 | 2 | 2 | 2 | 2
CCCCCCCN[C@@]1(C)C[C@H](O[C@H]2[C@H](Oc3c4cc5cc3Oc3ccc(cc3Cl)[C@@H](O)[C@@H](NC(=O)[C@H](N)CC(C)C)C(=O)N[C@@H](CC(N)=O)C(=O)N[C@H]5C(=O)N[C@H]3C(=O)N[C@H](C(=O)N[C@H](C(=O)O)c5cc(O)cc(O)c5-c5cc3ccc5O)[C@H](O)c3ccc(c(Cl)c3)O4)O[C@H](CO)[C@@H](O)[C@@H]2O)O[C@@H](C)[C@H]1O | 0.5 (≈ 0.326 µM) | 8 (≈ 5.22 µM) | 0.5 (≈ 0.326 µM) | 0.25 (≈ 0.163 µM) | 0.25 (≈ 0.163 µM) | 2 | 2 | 2 | 2 | 2 | 2 | 2 | 2
CC(C)C[C@@H](N)C(=O)N[C@H]1C(=O)N[C@@H](CC(N)=O)C(=O)N[C@H]2C(=O)N[C@H]3C(=O)N[C@H](C(=O)N[C@H](C(=O)O)c4cc(O)cc(O)c4-c4cc3ccc4O)[C@H](O)c3ccc(c(Cl)c3)Oc3cc2cc(c3O[C@@H]2O[C@H](CO)[C@@H](O)[C@H](O)[C@H]2O[C@H]2C[C@](C)(NCC3CCCCC3)[C@H](O)[C@H](C)O2)Oc2ccc(cc2Cl)[C@H]1O | 1 (≈ 0.653 µM) | 16 (≈ 10.4 µM) | 1 (≈ 0.653 µM) | 0.5 (≈ 0.326 µM) | 0.5 (≈ 0.326 µM) | – | – | – | – | – | – | – | –
CCCCCCCCCCCCCN[C@@]1(C)C[C@H](O[C@H]2[C@H](Oc3c4cc5cc3Oc3ccc(cc3Cl)[C@@H](O)[C@@H](NC(=O)[C@H](N)CC(C)C)C(=O)N[C@@H](CC(N)=O)C(=O)N[C@H]5C(=O)N[C@H]3C(=O)N[C@H](C(=O)N[C@H](C(=O)O)c5cc(O)cc(O)c5-c5cc3ccc5O)[C@H](O)c3ccc(c(Cl)c3)O4)O[C@H](CO)[C@@H](O)[C@@H]2O)O[C@@H](C)[C@H]1O | 2 (≈ 1.24 µM) | 4 (≈ 2.47 µM) | 1 (≈ 0.618 µM) | 2 (≈ 1.24 µM) | 1 (≈ 0.618 µM) | – | – | – | – | – | – | – | –
CN[C@H](CC(C)C)C(=O)N[C@H]1C(=O)N[C@@H](CC(N)=O)C(=O)N[C@H]2C(=O)N[C@H]3C(=O)N[C@H](C(=O)N[C@H](C(=O)O)c4cc(O)cc(O)c4-c4cc3ccc4O)[C@H](O)c3ccc(c(Cl)c3)Oc3cc2cc(c3O[C@@H]2O[C@H](CO)[C@@H](O)[C@H](O)[C@H]2O[C@H]2C[C@](C)(N)[C@H](O)[C@H](C)O2)Oc2ccc(cc2Cl)[C@H]1O [VANCOMYCIN] | 1 (≈ 0.69 µM) | 32 (≈ 22.1 µM) | 1 (≈ 0.69 µM) | 0.5 (≈ 0.345 µM) | 0.5 (≈ 0.345 µM) | – | – | – | – | – | – | – | –
CC(C)C[C@@H](N)C(=O)N[C@H]1C(=O)N[C@@H](CC(N)=O)C(=O)N[C@H]2C(=O)N[C@H]3C(=O)N[C@H](C(=O)N[C@H](C(=O)O)c4cc(O)cc(O)c4-c4cc3ccc4O)[C@H](O)c3ccc(c(Cl)c3)Oc3cc2cc(c3O[C@@H]2O[C@H](CO)[C@@H](O)[C@H](O)[C@H]2O[C@H]2C[C@](C)(NCc3cc4ccccc4o3)[C@H](O)[C@H](C)O2)Oc2ccc(cc2Cl)[C@H]1O | 1 (≈ 0.639 µM) | 8 (≈ 5.11 µM) | 1 (≈ 0.639 µM) | 0.5 (≈ 0.319 µM) | 0.5 (≈ 0.319 µM) | – | – | – | – | – | – | – | –
COc1ccc(CN[C@@]2(C)C[C@H](O[C@H]3[C@H](Oc4c5cc6cc4Oc4ccc(cc4Cl)[C@@H](O)[C@@H](NC(=O)[C@H](N)CC(C)C)C(=O)N[C@@H](CC(N)=O)C(=O)N[C@H]6C(=O)N[C@H]4C(=O)N[C@H](C(=O)N[C@H](C(=O)O)c6cc(O)cc(O)c6-c6cc4ccc6O)[C@H](O)c4ccc(c(Cl)c4)O5)O[C@H](CO)[C@@H](O)[C@@H]3O)O[C@@H](C)[C@H]2O)cc1 | 1 (≈ 0.643 µM) | 16 (≈ 10.3 µM) | 0.5 (≈ 0.321 µM) | 0.5 (≈ 0.321 µM) | 0.5 (≈ 0.321 µM) | – | – | – | – | – | – | – | –
CC(C)C[C@@H](N)C(=O)N[C@H]1C(=O)N[C@@H](CC(N)=O)C(=O)N[C@H]2C(=O)N[C@H]3C(=O)N[C@H](C(=O)N[C@H](C(=O)O)c4cc(O)cc(O)c4-c4cc3ccc4O)[C@H](O)c3ccc(c(Cl)c3)Oc3cc2cc(c3O[C@@H]2O[C@H](CO)[C@@H](O)[C@H](O)[C@H]2O[C@H]2C[C@](C)(NCc3ccc(F)cc3)[C@H](O)[C@H](C)O2)Oc2ccc(cc2Cl)[C@H]1O | 0.5 (≈ 0.324 µM) | 16 (≈ 10.4 µM) | 0.5 (≈ 0.324 µM) | 0.5 (≈ 0.324 µM) | 0.5 (≈ 0.324 µM) | – | – | – | – | – | – | – | –
CC(C)CCN[C@@]1(C)C[C@H](O[C@H]2[C@H](Oc3c4cc5cc3Oc3ccc(cc3Cl)[C@@H](O)[C@@H](NC(=O)[C@H](N)CC(C)C)C(=O)N[C@@H](CC(N)=O)C(=O)N[C@H]5C(=O)N[C@H]3C(=O)N[C@H](C(=O)N[C@H](C(=O)O)c5cc(O)cc(O)c5-c5cc3ccc5O)[C@H](O)c3ccc(c(Cl)c3)O4)O[C@H](CO)[C@@H](O)[C@@H]2O)O[C@@H](C)[C@H]1O | 1 (≈ 0.664 µM) | 32 (≈ 21.3 µM) | 1 (≈ 0.664 µM) | 1 (≈ 0.664 µM) | 0.5 (≈ 0.332 µM) | – | – | – | – | – | – | – | –
CC(C)C[C@@H](N)C(=O)N[C@@H]1C(=O)N[C@@H](CC(N)=O)C(=O)N[C@H]2C(=O)N[C@H]3C(=O)N[C@H](C(=O)N[C@H](C(=O)O)c4cc(O)cc(O)c4-c4cc3ccc4O)[C@H](O)c3ccc(c(Cl)c3)Oc3cc2cc(c3O[C@@H]2O[C@H](CO)[C@@H](O)[C@H](O)[C@H]2O[C@H]2C[C@](C)(N)C(O)[C@H](C)O2)Oc2ccc(cc2Cl)[C@H]1O (stereo partly specified) [DEMETHYLVANCOMYCIN] | 0.5 (≈ 0.348 µM) | > 32 | 0.5 (≈ 0.348 µM) | 0.5 (≈ 0.348 µM) | 0.5 (≈ 0.348 µM) | – | – | – | – | – | – | – | –
CC(C)C[C@@H](N)C(=O)N[C@H]1C(=O)N[C@@H](CC(N)=O)C(=O)N[C@H]2C(=O)N[C@H]3C(=O)N[C@H](C(=O)N[C@H](C(=O)O)c4cc(O)cc(O)c4-c4cc3ccc4O)[C@H](O)c3ccc(c(Cl)c3)Oc3cc2cc(c3O[C@@H]2O[C@H](CO)[C@@H](O)[C@H](O)[C@H]2O[C@H]2C[C@](C)(NCc3ccco3)[C@H](O)[C@H](C)O2)Oc2ccc(cc2Cl)[C@H]1O | 0.5 (≈ 0.33 µM) | 32 (≈ 21.1 µM) | 0.5 (≈ 0.33 µM) | 0.5 (≈ 0.33 µM) | 0.5 (≈ 0.33 µM) | – | – | – | – | – | – | – | –
CC(C)C[C@@H](N)C(=O)N[C@H]1C(=O)N[C@@H](CC(N)=O)C(=O)N[C@H]2C(=O)N[C@H]3C(=O)N[C@H](C(=O)N[C@H](C(=O)O)c4cc(O)cc(O)c4-c4cc3ccc4O)[C@H](O)c3ccc(c(Cl)c3)Oc3cc2cc(c3O[C@@H]2O[C@H](CO)[C@@H](O)[C@H](O)[C@H]2O[C@H]2C[C@](C)(NCc3cccs3)[C@H](O)[C@H](C)O2)Oc2ccc(cc2Cl)[C@H]1O | 0.5 (≈ 0.326 µM) | 32 (≈ 20.9 µM) | 0.5 (≈ 0.326 µM) | 0.5 (≈ 0.326 µM) | 0.5 (≈ 0.326 µM) | – | – | – | – | – | – | – | –

Source: ChEMBL document CHEMBL2057152, “Synthesis and antibacterial activity against Clostridium difficile of novel demethylvancomycin derivatives” (2012)
